# Source: ChEMBL document CHEMBL3407351, “Pyrido-imidazodiazepinones as a new class of reversible inhibitors of human kallikrein 7” (Eur J Med Chem, 2015)
# The source made the active and inactive calls. The rule behind the calls is not given here.
# How the values were obtained:
# Kallikrein-7 [1] = biological target: T1, Kallikrein-7 (Homo sapiens, UniProt P49862); experiment: Inhibition of human KLK7 using Suc-Leu-Leu-Val-Tyr-AMC as substrate at 50 uM after 15 mins by fluorescence assay relative to control
# Target sequence in this assay (P49862 30-253 limits assumed): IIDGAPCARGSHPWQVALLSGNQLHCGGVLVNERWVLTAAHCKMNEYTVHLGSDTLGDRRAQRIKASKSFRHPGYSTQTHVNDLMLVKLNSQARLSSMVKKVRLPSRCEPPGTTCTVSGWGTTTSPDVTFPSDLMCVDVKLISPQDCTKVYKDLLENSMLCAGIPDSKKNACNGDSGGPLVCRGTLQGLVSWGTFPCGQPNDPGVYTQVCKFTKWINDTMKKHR
# Kallikrein-7 [2] = biological target: T1, Kallikrein-7; experiment: Reversible inhibition of human KLK7 using Suc-Leu-Leu-Val-Tyr-AMC as substrate preincubated for 15 to 60 mins followed by 40 fold dilution by fluorescence assay
# Procedure, shortened: (§1)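 KLK7 preincubated with inhibitor, 50 µM where stated, for 15 and 60 min at pH 8.0 and 37 °C. Mixture then diluted 40-fold into buffer holding Suc-LLVY-AMC under the routine KLK7 conditions. Residual activity read fluorimetrically, ex 360 / em 460 nm, and compared with the uninhibited enzyme.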
# Target sequence in this assay (P49862 30-253 limits assumed): as above
# [3] = biological target: T2, Kallikrein-14 (Homo sapiens) (UniProt Q9P0G3); experiment: Inhibition of human KLK14 using Boc-Val-Pro-Arg-AMC as substrate at 50 uM after 15 mins by fluorescence assay
# T2 sequence (whole entry): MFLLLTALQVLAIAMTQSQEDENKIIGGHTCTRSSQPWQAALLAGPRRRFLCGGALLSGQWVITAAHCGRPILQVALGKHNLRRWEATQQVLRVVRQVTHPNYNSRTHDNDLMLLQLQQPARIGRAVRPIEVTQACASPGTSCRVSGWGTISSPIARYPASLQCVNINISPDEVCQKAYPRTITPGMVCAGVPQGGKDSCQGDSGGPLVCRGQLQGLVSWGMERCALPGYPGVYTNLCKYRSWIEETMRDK
# Procedure, shortened: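 KLK14 at 0.2 nM, final, with 10 µM Boc-VPR-AMC in pH 8.0 buffer of 50 mM Tris-HCl, 0.01% Tween 20, 1 M NaCl, 2% DMSO. Compound at 50 µM preincubated 15 min with enzyme. Fluorescence then read 15 min at 37 °C, ex 360 / em 460 nm. Percent inhibition taken from initial rates relative to control.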
# Kallikrein-7 [4] = biological target: T1, Kallikrein-7; experiment: Competitive inhibition of human KLK7 using Suc-Leu-Leu-Val-Tyr-AMC as substrate by Lineweaver-Burk plot analysis
# Target sequence in this assay (P49862 whole entry): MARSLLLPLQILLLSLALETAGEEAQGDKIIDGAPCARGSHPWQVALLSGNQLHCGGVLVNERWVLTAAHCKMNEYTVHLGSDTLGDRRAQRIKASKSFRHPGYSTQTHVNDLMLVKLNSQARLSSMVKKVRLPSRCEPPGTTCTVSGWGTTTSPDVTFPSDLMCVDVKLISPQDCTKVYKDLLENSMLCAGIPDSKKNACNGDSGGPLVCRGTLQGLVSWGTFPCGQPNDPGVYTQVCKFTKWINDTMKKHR
# [5] = biological target: T3, Kallikrein-8 (Homo sapiens) (UniProt O60259); experiment: Inhibition of human KLK8 using Boc-Val-Pro-Arg-AMC as substrate at 50 uM after 15 mins by fluorescence assay
# T3 sequence (whole entry): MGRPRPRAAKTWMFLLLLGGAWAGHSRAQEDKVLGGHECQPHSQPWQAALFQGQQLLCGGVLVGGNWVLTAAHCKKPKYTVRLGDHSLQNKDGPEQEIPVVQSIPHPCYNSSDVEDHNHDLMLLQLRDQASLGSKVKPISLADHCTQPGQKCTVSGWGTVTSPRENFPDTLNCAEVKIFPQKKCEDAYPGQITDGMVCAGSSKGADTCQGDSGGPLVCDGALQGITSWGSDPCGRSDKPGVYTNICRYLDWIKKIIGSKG
# Procedure, shortened: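 KLK8 at 1 nM, final, with 100 µM Boc-VPR-AMC in pH 8.0 Tris-HCl buffer containing 0.01% Tween 20 and 2% DMSO. Compound at 50 µM preincubated with enzyme 15 min. Substrate hydrolysis then monitored 15 min at 37 °C, ex 360 / em 460 nm. Initial rates compared with the untreated enzyme.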
# Kallikrein-7 [6] = biological target: T1, Kallikrein-7; experiment: Inhibition of human KLK7 using Suc-Leu-Leu-Val-Tyr-AMC as substrate after 15 mins by fluorescence assay
# Procedure, shortened: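 Recombinant KLK7 at 7.6 nM, final, with 40 µM Suc-LLVY-AMC in pH 8.0 buffer of 50 mM Tris-HCl, 0.01% Tween 20, 1 M NaCl, 2% DMSO. Enzyme preincubated 15 min with compound, then hydrolysis followed for 15 min at 37 °C, ex 360 / em 460 nm. Run in triplicate. Initial rates taken relative to untreated enzyme; IC50 fitted to hyperbolic or Hill equation.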
# Target sequence in this assay (P49862 whole entry): as the sequence (P49862 whole entry) above
# [7] = biological target: Kallikrein-5 (Homo sapiens) (UniProt Q9Y337); experiment: Inhibition of human KLK5 using Boc-Val-Pro-Arg-AMC as substrate at 50 uM after 15 mins by fluorescence assay
# Kallikrein-5 (Homo sapiens), sequence (Q9Y337 whole entry): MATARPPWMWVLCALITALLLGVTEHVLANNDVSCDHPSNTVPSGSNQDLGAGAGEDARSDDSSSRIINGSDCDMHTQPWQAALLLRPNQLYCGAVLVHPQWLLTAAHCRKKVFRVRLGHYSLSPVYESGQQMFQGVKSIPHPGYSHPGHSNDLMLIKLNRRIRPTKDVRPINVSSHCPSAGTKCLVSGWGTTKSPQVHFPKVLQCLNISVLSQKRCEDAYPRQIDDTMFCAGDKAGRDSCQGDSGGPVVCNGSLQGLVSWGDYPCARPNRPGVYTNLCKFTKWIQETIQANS
# Procedure, shortened: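 KLK5 at 0.6 nM, final, with 100 µM Boc-VPR-AMC in pH 8.0 buffer of 50 mM Tris-HCl, 0.01% Tween 20, 150 mM NaCl, 2% DMSO. Compound at 50 µM preincubated 15 min with enzyme. Fluorescence then read 15 min at 37 °C, ex 360 / em 460 nm. Inhibition taken from initial rates versus untreated control.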
# Kallikrein-7 [8] = biological target: T1, Kallikrein-7; experiment: Reversible inhibition of human KLK7 using Suc-Leu-Leu-Val-Tyr-AMC as substrate at 50 uM preincubated for 15 mins followed by 40 fold dilution by fluorescence assay; procedure, shortened: as §1
# Target sequence in this assay (P49862 30-253 limits assumed): as the sequence (P49862 30-253 limits assumed) above
# SW-620 = experiment: Cytotoxicity against human SW620 cells assessed as cell death after 48 to 72 hrs by XTT assay; type: functional, cell-based
# Procedure, shortened: (§2)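 Cells seeded at 5000 per well in DMEM with 10% FBS, penicillin and streptomycin (100 µg/mL each), 37°C, 5% CO2. Compound in DMSO added 20 h after seeding, 1% DMSO final, DMSO-only controls. At least three wells per condition. Viability relative to DMSO; EC50 = concentration giving 50% cell death.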
# [9] = Cytotoxicity against human PC3 cells assessed as cell death after 48 to 72 hrs by XTT assay; type: functional, cell-based, PC-3; procedure, shortened: as §2
# HeLa = experiment: Cytotoxicity against human HeLa cells assessed as cell death after 48 to 72 hrs by XTT assay; type: functional, cell-based
# Procedure, shortened: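 Cells seeded at 5000/well in DMEM with 10% FBS, penicillin and streptomycin, 37 °C, 5% CO2. Compounds in DMSO added 20 h later, final DMSO 1%; screened at 100 µM, then over a concentration range, at least three wells per condition. Absorbance read at 485 nm after 3 h, viability given relative to DMSO controls, EC50 taken as 50% cell death.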
# [10] = Homo sapiens, HeLa, read-out: EC50
structure (smiles),measurement,setting,value
Nc1nc2ccccn2c1C(=O)[C@H](Cc1ccccc1)NC(=O)c1ccncc1,inhibition,Kallikrein-7 [1],< 30%
Cc1ccccc1C1=Nc2nc3ccccn3c2C(=O)[C@H](Cc2ccccc2)N1,inhibition,Kallikrein-7 [1],> 30%
same,inhibition,Kallikrein-7 [2],Active
same,inhibition,[3],inactive
same,Ki,Kallikrein-7 [4],50.6 µM
same,inhibition,[5],inactive
same,IC50,Kallikrein-7 [6],57 µM
same,inhibition,[7],inactive
Nc1nc2ccccn2c1C(=O)[C@H](Cc1ccccc1)NC(=O)c1ccccn1,inhibition,Kallikrein-7 [1],< 30%
Cc1cccc(C2=Nc3nc4ccccn4c3C(=O)[C@H](Cc3ccccc3)N2)c1,inhibition,Kallikrein-7 [1],< 30%
Nc1nc2ccccn2c1C(=O)[C@H](Cc1ccccc1)NC(=O)c1ccccc1,inhibition,Kallikrein-7 [1],< 30%
COc1ccc(C2=Nc3nc4ccccn4c3C(=O)[C@H](COCc3ccccc3)N2)cc1OC,inhibition,Kallikrein-7 [1],< 30%
COc1ccc(C2=Nc3nc4ccccn4c3C(=O)[C@H](Cc3ccc(OCc4ccccc4)cc3)N2)cc1OC,inhibition,Kallikrein-7 [1],< 30%
COc1ccc(C2=Nc3nc4ccccn4c3C(=O)[C@H](Cc3ccccc3)N2)cc1OC,inhibition,[3],inactive
same,inhibition,Kallikrein-7 [8],Active
same,EC50,SW-620; sw-620,Not Active
same,Ki,Kallikrein-7 [4],27 µM
same,inhibition,[5],inactive
same,EC50,"[9]; Homo sapiens, PC-3, read-out: EC50",64.8 µM
same,IC50,Kallikrein-7 [6],33.5 µM
same,inhibition,[7],inactive
same,EC50,HeLa; [10],24.3 µM
O=C1c2c(nc3ccccn23)N=C(c2cccc(O)c2)N[C@H]1Cc1ccccc1,IC50,Kallikrein-7 [6],125 µM
O=C1c2c(nc3ccccn23)N=C(c2ccc(Br)cc2)N[C@H]1Cc1ccccc1,inhibition,Kallikrein-7 [1],< 30%
Nc1nc2ccccn2c1C(=O)[C@H](Cc1ccccc1)NC(=O)CCc1ccccc1,inhibition,Kallikrein-7 [1],< 30%
O=C1c2c(nc3ccccn23)N=C(c2ccc([N+](=O)[O-])cc2)N[C@H]1Cc1ccccc1,inhibition,Kallikrein-7 [1],< 30%
Nc1nc2ccccn2c1C(=O)[C@H](Cc1ccccc1)NC(=O)c1ccc[nH]1,inhibition,Kallikrein-7 [1],< 30%
CC(C)CC1=Nc2nc3ccccn3c2C(=O)[C@H](Cc2ccccc2)N1,inhibition,Kallikrein-7 [1],< 30%
COc1ccc(C2=Nc3nc4ccccn4c3C(=O)[C@H](C)N2)cc1OC,inhibition,Kallikrein-7 [1],< 30%
O=C1Nc2nc3ccccn3c2C(=O)[C@H](Cc2ccccc2)N1,inhibition,Kallikrein-7 [1],< 30%
COc1ccccc1C1=Nc2nc3ccccn3c2C(=O)[C@H](Cc2ccccc2)N1,inhibition,Kallikrein-7 [1],< 30%
COc1ccc(C2=Nc3nc4ccccn4c3C(O)[C@H](Cc3ccccc3)N2)cc1OC (some centres not stated),inhibition,Kallikrein-7 [1],< 30%
Nc1nc2ccccn2c1C(=O)[C@H](Cc1ccccc1)NC(=O)/C=C/c1ccccc1,inhibition,Kallikrein-7 [1],< 30%
Cc1ccccc1C1=Nc2nc3ccccn3c2C(=O)[C@@H](Cc2ccccc2)N1,IC50,Kallikrein-7 [6],95.9 µM
COc1ccc(OC)c(C2=Nc3nc4ccccn4c3C(=O)[C@H](Cc3ccccc3)N2)c1,EC50,SW-620; sw-620,Not Active
same,EC50,[9]; pc-3,Not Active
same,IC50,Kallikrein-7 [6],80.9 µM
same,EC50,HeLa; [10],40 µM
O=C1c2c(nc3ccccn23)N=C(c2cc(O)ccc2O)N[C@H]1Cc1ccccc1,inhibition,Kallikrein-7 [1],< 30%
Cc1ccccc1C(=O)N[C@@H](Cc1ccccc1)C(=O)c1c(N)nc2ccccn12,IC50,Kallikrein-7 [6],135 µM
O=C1c2c(nc3ccccn23)N=C(c2ccccc2O)N[C@H]1Cc1ccccc1,inhibition,Kallikrein-7 [1],< 30%
COc1cccc(C2=Nc3nc4ccccn4c3C(=O)[C@H](Cc3ccccc3)N2)c1,inhibition,Kallikrein-7 [1],< 30%
COc1ccc(C2=Nc3nc4ccccn4c3C(=O)[C@H](Cc3ccccc3)N2C)cc1OC,inhibition,Kallikrein-7 [1],< 30%
COc1ccc(C2=Nc3nc4ccccn4c3C(=O)[C@H](Cc3ccccc3)N2)cc1,IC50,Kallikrein-7 [6],72 µM
COc1ccc(C(=O)N[C@@H](Cc2ccccc2)C(=O)c2c(N)nc3ccccn23)cc1OC,inhibition,Kallikrein-7 [1],< 30%
Cc1ccccc1C1=Nc2nc3ccccn3c2C(=O)[C@H](Cc2cccc3ccccc23)N1,inhibition,Kallikrein-7 [1],< 30%
O=C1c2c(nc3ccccn23)N=C(c2cccnc2)N[C@H]1Cc1ccccc1,inhibition,Kallikrein-7 [1],< 30%
O=C1c2c(nc3ccccn23)N=C(c2ccccc2)N[C@H]1Cc1ccccc1,inhibition,Kallikrein-7 [1],< 30%
Nc1nc2ccccn2c1C(=O)[C@H](Cc1ccccc1)NC(=O)Cc1ccccc1,IC50,Kallikrein-7 [6],149 µM
Cc1ccccc1C1=Nc2nc3ccccn3c2C(=O)[C@H](C)N1,inhibition,Kallikrein-7 [1],< 30%
Cc1ccccc1C1=Nc2nc3ccccn3c2C(=O)[C@H](COCc2ccccc2)N1,inhibition,Kallikrein-7 [1],< 30%
Cc1ccc(C2=Nc3nc4ccccn4c3C(=O)[C@H](Cc3ccccc3)N2)c(C)c1,EC50,"SW-620; Homo sapiens, SW-620, read-out: EC50",67.8 µM
same,EC50,[9]; pc-3,Not Active
same,IC50,Kallikrein-7 [6],83.9 µM
same,EC50,HeLa; hela,Not Active
COc1ccc(C2=Nc3nc4ccccn4c3C(=O)[C@H](Cc3ccc(O)cc3)N2)cc1OC,inhibition,Kallikrein-7 [1],< 30%
Cc1ccc(C2=Nc3nc4ccccn4c3C(=O)[C@H](Cc3ccccc3)N2)cc1,IC50,Kallikrein-7 [6],68 µM
COc1ccc(C2=Nc3nc4ccccn4c3C(=O)[C@H](CO)N2)cc1OC,inhibition,Kallikrein-7 [1],< 30%
COc1cc(C2=Nc3nc4ccccn4c3C(=O)[C@H](Cc3ccccc3)N2)cc(OC)c1OC,EC50,SW-620; sw-620,Not Active
same,EC50,[9]; pc-3,Not Active
same,IC50,Kallikrein-7 [6],55.7 µM
same,EC50,HeLa; [10],53.8 µM
